Results on two molecules are retold here after PMC10652724 (ACS Omega, 2023).

The conditions of data set [1]: nitrofuran metabolite; cited from earlier work.
The nature of data set [2]: In vitro cytotoxicity, Cell Counting Kit-8. The note with it: bovine, MDBK cells (Madin–Darby bovine kidney). The format is cell-based. In short, it runs like this: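 MDBK cells (1 × 10^4 cells/mL) incubated at 37°C for 72 h with test compound in […] twofold serial dilutions, 100 down to 0.39 μg/mL. Cell Counting Kit-8 added; OD450 read before and after a further 4 h incubation. Done in three replicates. CC50 from nonlinear regression curve fit, reported as mean ± SD.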
Background: Tetrazolium dyes change colour on reduction, which living cells bring about.

The subject of data set [3] is T. b. brucei GUTat3.1. The data set is described as follows: In vitro trypanocidal activity, bloodstream forms, CellTiter-Glo. It counts as cell-based, Trypanosoma brucei brucei. Background: Cellular ATP, detected with luciferase, serves as a proxy for viable cell number.
For data set [4], the system named is T. b. gambiense IL1922. The data set is described as above. It counts as cell-based, Trypanosoma brucei gambiense.
The test system of data set [5] is T. b. rhodesiense IL1501. The data set is described as above. It counts as cell-based, Trypanosoma brucei rhodesiense.
For data set [6], the system named is T. equiperdum IVM-t1. Described as above. It counts as cell-based, Trypanosoma equiperdum.
Data set [7] concerns T. evansi Tansui. The description is as above. The format is cell-based, Trypanosoma evansi.
In data set [8] the test system is T. congolense IL3000. The data set is described as above. It counts as cell-based, Trypanosoma congolense.
Data set [9] has as its system T. congolense IL3000. The note with it: T. congolense IL3000 infected mice, cited from earlier work.

One may read the CC50 as the concentration giving 50% cytotoxicity. As a reminder, the IC50 is the concentration that gives 50% inhibition.

For `NN1CC(=O)NC1=O` [1-aminihydantoin, 1-aminohydantoin], the “metabolite present in edible pig tissues” value in data set [1] was 3 to 8 µg/kg.
As to `O=C1CN(/N=C/c2ccc([N+](=O)[O-])o2)C(=O)N1` [Nitrofurantoin, nitrofurantoin], half-maximal cytotoxicity in [2] (CC50 at 72 h) was put at 73000 ± 36200 nM. Further, the “Selectivity index (SI)” value in data set [3] (CC50 of MDBK/IC50 of Tbb GuTat3.1) is recorded as 48; in data set [4] (CC50 of MDBK/IC50 of Tbg IL1922), 39; in data set [5] (CC50 of MDBK/IC50 of Tbr IL1501), 43; in [6] (CC50 of MDBK/IC50 of Teq IVM-t1) it was 50; in [7] (CC50 of MDBK/IC50 of Tev Tansui) it was 44; in data set [8] (CC50 of MDBK/IC50 of Tc IL3000), 174. The IC50 in data set [3] (Trypanosoma brucei, 72 h, read-out: trypanocidal activity IC50 ± SD) was determined as 1510 ± 30 nM; in data set [4] (Trypanosoma brucei, GAMBIENSE, 72 h, read-out: trypanocidal activity IC50 ± SD), 1850 ± 230 nM; in data set [5] (Trypanosoma brucei, RHODESIENSE, 72 h, read-out: trypanocidal activity IC50 ± SD) it was 1690 ± 200 nM; in [6] (Trypanosoma equiperdum, 72 h, read-out: trypanocidal activity IC50 ± SD), 1450 ± 30 nM; in [7] (Trypanosoma evansi, 72 h, read-out: trypanocidal activity IC50 ± SD), 1670 ± 70 nM; in [8] (Trypanosoma congolense, 72 h, read-out: trypanocidal activity IC50 ± SD) it was 420 ± 50 nM. Further, in data set [9], the minimum effective dose is on record as 30 mg/kg. In data set [9] (dose ≥30 mg/kg), the survival and cure is given as 100%.
